Assay results: article PMC9009525 (ACS synthetic biology, 2021)
Ends that are not written are not given here.

System: T7 Express LysY/I^q E. coli
Assay: Induction test: growth
Type: cell-based, Escherichia coli
Settings: 0.50 mM IPTG, LB with kan, 37 °C, OD600 over nine hours
Summary of the method: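 T7 Express LysY/Iq E. coli transformed with 80 ng pETh vector carrying oncocin or a negative control, each separately. After SOC recovery, cells were pelleted and resuspended in LB with 50 µg mL-1 kanamycin. This suspension seeded LB-kanamycin (1:100) containing 0 to 0.50 mM IPTG. Cultures were shaken at 250 rpm at 37 °C for nine hours, with OD600 read every 50 minutes.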

## VDKPPYLPRPRPPRRIYNR-NH2 (C-terminus assumed) [oncocin]
  growth of oncocin-expressing E. coli upon induction (in words): nearly complete growth inhibition
